Measured values: PubChem BioAssay
Activity calls are given as the source filed them.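 Rule for the calls, unless noted: active = NADPH fluorescence slope more negative than the mean of all samples by about 3 SD, 99.7% confidence; inactive = the rest.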

How the values were obtained:
[1] = inhibitors of TNFa-induced NFkB p65 translocation, primary screen, imaging, HUVEC, MLSMR starter and 10KST1 sets (AID 438;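 active = inhibition above 20% together with a positive visual image hit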;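 note: compound added about 3h40 before a 20 min TNFalpha stimulation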;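 for inhibition: signal is the nuclear over cytoplasmic p65 intensity ratio per well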); settings: HUVEC TNFa-induced p65 nuclear translocation; cell count: measured here: nuclei count (cytotoxicity indicator), at 2.08 µM; inhibition: at 2 µM, stronger effect = higher value, 0% TNFa-plus-vehicle, 100% no-TNFa wells
[2] = endothelial E-selectin expression blockers – imaging, HUVEC, immunofluorescence, MLSMR starter and 10KST1 sets, primary screen (AID 487;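 active = visually confirmed hit in the image check and inhibition above 20%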;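 for inhibition: signal is fraction of cell area covered by stained E-selectin grains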;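 for nuclei count: 100% = median nuclei count of all wells on the same plate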); settings: HUVEC TNFalpha-induced E-selectin immunofluorescence imaging, at 2 µM; inhibition: stronger effect = higher value; nuclei count: measured here: cell number, toxicity
[3] = Primary imaging screen for DUSP6 inhibitors that restore phospho-Erk in transfected HeLa cells, chemical complementation (AID 609;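 active = compounds giving at least 50% inhibition in the cell-based MKP-3 phosphatase rescue imaging test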;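 for inhibition: phospho-Erk level distribution per well compared with pooled transfected vehicle control wells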); settings: HeLa MKP-3 transfected, phospho-Erk imaging KS statistic, at 10 µM, cells stimulated with TPA for 15 min
[4] = target: Dual specificity protein phosphatase 6 (Homo sapiens) (UniProt Q16828); test: as above; settings: HeLa MKP-3 transfected, phospho-Erk imaging KS statistic; at 10 µM; stronger effect = higher value; cells stimulated with TPA for 15 min
[5] = target: Voltage-gated potassium channel subunit beta-2 (Rattus norvegicus) (UniProt P62483); test: inhibitors of rat Kvbeta2 reductase activity – biochemical, NADPH fluorescence, primary screen (AID 622;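 active = fluorescence slope higher than the sample average by over 3 SD, cut at about -0.22 in these data, passing the limit was not always enough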;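 note: slope of raw intensity against log time taken from 70 to 1610 s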); settings: recombinant KvBeta, 4-cyanobenzaldehyde reduction, at 10 µM, stronger effect = higher value
[6] = target: Voltage-gated potassium channel subunit beta-2 (Rattus norvegicus) (UniProt P62483); test: enhancers of rat Kvbeta2 NADPH turnover – biochemical, NADPH fluorescence, primary screen (AID 623); settings: Recombinant KvBeta, NADPH fluorescence decrease slope, 10 min; at 10 µM; stronger effect = lower value;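 note: fluorescence intensity change per second fitted from 20 to 320 s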
[7] = target: Muscarinic acetylcholine receptor M4 (Homo sapiens) (UniProt P08173); test: M4-linked GIRK flux change, two-sided – cell-based, HEK293 M4/GIRK, thallium flux, BTC-AM, M4 allosteric agonist project, primary screen (AID 625;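 active = fluorescence slope after compound addition differing from the mean of all tested samples at 99.7% confidence, mostly higher but some lower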;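 note: thallium influx through GIRK channels coupled to M4 in HEK293 cells with BTC-AM dye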); settings: at 10 µM, actives lie on both sides
Summary of the method: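 Material – HEK293 cells with M4 receptor and GIRK channels · Buffer or medium – pH 7.3 thallium assay buffer · Doses – one dose, 10 µM final · Timing – cells overnight at 37 °C, BTC-AM loading 1 h, reads 2 min total · Measured by – kinetic fluorescence with BTC-AM dye · Controls – carbachol and DMSO controls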

[8] = inhibitors of larval lipid processing in zebrafish, primary screen, whole organism, PED6 fluorescence, gall bladder and intestine (AID 686;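 active = a full or partial loss of lipid-probe fluorescence in the fish gall bladder, intestine or both, judged by eye; inactive = no fluorescence loss, or compound toxic to the fish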;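 note: larvae 5 to 7 days old with five fish per well; signal comes from phospholipase A2 cleavage of quenched PED6 carried via bile; overnight exposure to compound and PED6 before scoring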); settings: Zebrafish larvae PED6 lipid processing, fluorescence scoring; screened at 20 µM (by protocol)
Summary of the method: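 system = live zebrafish larvae aged 5-7 days, whole organism | probe or stimulus = ingested quenched lipid PED6 at 100 nM | doses = 20 µM single dose | timing = overnight exposure | detection = fluorescence microscopy with visual scoring of gall bladder and intestine | read-out = visual per-well fluorescence inhibition score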

[9] = loss of swimming-algae plug formation – whole organism, Chlamydomonas reinhardtii, WT vs cilia-less mutant, absorbance, 96-well, primary screen (AID 463189;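 active = inhibition at or above 50% relative to wild type and mutant plate controls; inactive = inhibition below 50%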;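 note: 0% = wild type cc124 cells in DMSO and 100% = ciliumless bld1 mutant cells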); settings: Chlamydomonas reinhardtii gravitaxis, OD600 absorbance, 2 days; at 10 µM; stronger effect = higher value
[10] = measured here: cell density z-score
[11] = measured here: nuclear c-Myc green intensity z-score
[12] = measured here: nuclear pErk red intensity z-score, stronger effect = higher value

Dual specificity protein phosphatase 6 (Homo sapiens), sequence (Q16828 whole entry, looked up): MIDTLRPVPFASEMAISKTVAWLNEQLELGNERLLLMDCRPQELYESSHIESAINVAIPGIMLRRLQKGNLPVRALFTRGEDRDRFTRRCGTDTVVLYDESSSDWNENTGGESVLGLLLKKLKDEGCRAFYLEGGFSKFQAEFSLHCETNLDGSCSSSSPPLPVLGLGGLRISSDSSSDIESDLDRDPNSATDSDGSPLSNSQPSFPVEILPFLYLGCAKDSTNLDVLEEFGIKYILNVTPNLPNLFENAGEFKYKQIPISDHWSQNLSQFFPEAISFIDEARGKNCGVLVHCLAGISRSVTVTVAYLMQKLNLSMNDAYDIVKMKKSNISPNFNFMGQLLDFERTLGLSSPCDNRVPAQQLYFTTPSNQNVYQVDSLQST
Muscarinic acetylcholine receptor M4 (Homo sapiens), sequence (P08173 whole entry, looked up): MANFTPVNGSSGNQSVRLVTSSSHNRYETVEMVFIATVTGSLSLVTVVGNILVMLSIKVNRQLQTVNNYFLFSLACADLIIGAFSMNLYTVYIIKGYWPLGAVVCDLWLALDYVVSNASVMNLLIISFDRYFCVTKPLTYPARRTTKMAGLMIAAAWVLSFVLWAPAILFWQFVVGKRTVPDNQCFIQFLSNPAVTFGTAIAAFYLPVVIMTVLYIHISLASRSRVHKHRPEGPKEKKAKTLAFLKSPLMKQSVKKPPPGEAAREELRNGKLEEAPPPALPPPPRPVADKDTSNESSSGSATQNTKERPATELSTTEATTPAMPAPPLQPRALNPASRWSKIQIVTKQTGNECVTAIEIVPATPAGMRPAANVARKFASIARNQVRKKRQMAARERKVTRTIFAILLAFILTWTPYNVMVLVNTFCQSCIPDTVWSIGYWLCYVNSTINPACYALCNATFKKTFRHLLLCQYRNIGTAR
Voltage-gated potassium channel subunit beta-2 (Rattus norvegicus), sequence (P62483 whole entry, looked up): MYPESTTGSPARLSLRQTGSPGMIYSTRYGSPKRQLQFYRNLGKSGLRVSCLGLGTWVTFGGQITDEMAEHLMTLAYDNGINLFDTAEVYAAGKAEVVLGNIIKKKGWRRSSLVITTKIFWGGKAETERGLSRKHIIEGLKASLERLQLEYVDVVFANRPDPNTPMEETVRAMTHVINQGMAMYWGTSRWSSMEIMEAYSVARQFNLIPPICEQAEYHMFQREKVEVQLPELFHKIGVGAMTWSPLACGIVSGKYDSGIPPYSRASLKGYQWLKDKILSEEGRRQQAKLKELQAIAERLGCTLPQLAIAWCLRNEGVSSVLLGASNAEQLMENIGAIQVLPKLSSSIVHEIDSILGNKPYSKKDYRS

Row | SMILES | cell count [1] | inhibition [1] | inhibition [2] | nuclei count [2] [%] | z-score [3, 10] | z-score [3, 11] | z-score [3, 12] | inhibition [4] | fluorescence slope [5] | NADPH fluorescence slope [6] | fluorescence slope [7] | outcome [8] | inhibition [9]
1 | O=C(Oc1cccnc1)c1ccco1 | 545 | -0.5% (inactive) | 2.1% (inactive) | 99 | -1.51 | 1.45 | 1.18 | -3.95% (inactive) | -0.449 (inactive) | -4.3e-05 (inactive) | 0.00414 (inactive) | inactive | -17% (inactive)
2 | COC(=O)c1ccc(C2/C(=C(\O)c3ccc4c(c3)OCCO4)C(=O)C(=O)N2CCCN(C)C)cc1 (stereo not drawn) | 366 | -2.2% (inactive) | 1.3% (inactive) | 91.5 | -1.2 | -0.278 | 0.407 | 9.82% (inactive) | -0.442 (inactive) | -0.000114 (inactive) | 0.00519 (inactive) | inactive | 25% (inactive)
3 | CC1(C)Cc2c(C#N)c(N3CCN(C(=O)c4ccccc4)CC3)nc(-c3ccco3)c2CS1 | 640 | -9% (inactive) | -74.3% (inactive) | 156 | 0.833 | 0.824 | -0.638 | 19.1% (inactive) | -0.401 (inactive) | -2.5e-05 (inactive) | 0.0059 (inactive) | inactive | 7.79% (inactive)
4 | CN(Cc1ccccc1)c1ncnc2ccc(Br)cc12 | 591 | -9.8% (inactive) | -5.2% (inactive) | 116 | -0.293 | -0.951 | 0.281 | 2.92% (inactive) | -0.517 (inactive) | -8e-05 (inactive) | 0.00669 (inactive) | inactive | 18.9% (inactive)
5 | COc1ccc(C(=O)c2oc3nc(C)cc(C)c3c2N)cc1 | 400 | 3.1% (inactive) | 7.4% (inactive) | 117 | 1.15 | -1.17 | -0.769 | 19.4% (inactive) | -0.379 (inactive) | -2e-05 (inactive) | 0.00438 (inactive) | inactive | 23.4% (inactive)
6 | CCc1nc(NC2CCCCC2)c(C#N)c2c1COC(C)(C)C2 | 573 | -9.3% (inactive) | -95.5% (inactive) | 153 | 0.843 | -0.37 | -0.579 | 29.5% (inactive) | -0.475 (inactive) | -2.5e-05 (inactive) | 0.00603 (inactive) | inactive; toxic | -1.73% (inactive)
7 | COc1ccc(C2/C(=C(\O)c3ccc4c(c3)OCCO4)C(=O)C(=O)N2CCCN(C)C)cc1 (stereo not drawn) | 368 | -2.4% (inactive) | -14.3% (inactive) | 131 | -2.04 | 0.887 | -0.106 | 3.56% (inactive) | -0.506 (inactive) | -3.1e-05 (inactive) | 0.00537 (inactive) | inactive | -13.1% (inactive)
8 | COCCCn1c2nc3ccccc3nc2c2c(=O)n(-c3ccccc3OC)c(C)nc21 | 671 | -8.6% (inactive) | -13.5% (inactive) | 185 | 0.714 | -0.748 | 0.0802 | 9.07% (inactive) | -0.442 (inactive) | -3.7e-05 (inactive) | 0.0072 (inactive) | inactive | 4.04% (inactive)
9 | CCOC(=O)CSc1nc(N)c(C(=O)Nc2ccc(N(C)C)cc2)s1 | 703 | -7% (inactive) | -123% (inactive) | 188 | -1.17 | 1.84 | -1.52 | 1.98% (inactive) | -0.46 (inactive) | -6.8e-05 (inactive) | 0.00383 (inactive) | active; weak signal in gallbladder and intestine | -7.12% (inactive)
10 | CCOC(=O)c1c2c(c(=S)n(-c3ccccc3)c1N)CCC2 | 569 | -8.6% (inactive) | -65.1% (inactive) | 135 | -0.086 | 1.03 | -0.638 | -3.95% (inactive) | -0.463 (inactive) | -9.5e-05 (inactive) | 0.00449 (inactive) | inactive | 9.7% (inactive)
11 | COc1cc(C2C(C(=O)c3sc(C)nc3C)=C(O)C(=O)N2CCN(C)C)cc(OC)c1OC (stereo not drawn) | 398 | 3.6% (inactive) | -36.2% (inactive) | 155 | 0.333 | 0.0451 | 0.204 | 3.56% (inactive) | -0.446 (inactive) | -0.000115 (inactive) | 0.00444 (inactive) | inactive | -3.66% (inactive)
12 | Cn1c(=O)n(CC(=O)Nc2ccccc2)c2ccccc21 | 382 | -4.5% (inactive) | -15.2% (inactive) | 152 | -0.194 | 0.676 | -0.438 | 22.3% (inactive) | -0.453 (inactive) | -0.000119 (inactive) | 0.0039 (inactive) | inactive | -5.61% (inactive)
13 | O=C(CSc1nc2ccccc2c(=O)n1CC1CCCCC1)N1CCOCC1 | 369 | -5.3% (inactive) | -6.6% (inactive) | 136 | -0.271 | -0.657 | -0.609 | 7.42% (inactive) | -0.465 (inactive) | -8.1e-05 (inactive) | 0.00433 (inactive) | inactive | -8.49% (inactive)
14 | Cc1nnc2n(-c3ccccc3)c(=O)c3c4c(sc3n12)COC(C)(C)C4 | 526 | -14.8% (inactive) | -32.4% (inactive) | 98.4 | 0.218 | -0.0554 | -0.749 | 24% (inactive) | -0.48 (inactive) | 2.3e-05 (inactive) | 0.00589 (inactive) | inactive | 38.4% (inactive)
15 | O=C1C(=O)N(CCCn2ccnc2)C(c2ccccn2)/C1=C(/O)c1ccccc1 (stereo not drawn) | 436 | -12.2% (inactive) | -259% (inactive) | 147 | -0.279 | -1.33 | 0.494 | 9.37% (inactive) | -0.469 (inactive) | -5.2e-05 (inactive) | 0.00446 (inactive) | inactive | 0.678% (inactive)
16 | O=C1CCC(=O)N1c1nc2n(n1)C(c1ccccc1)C=C(c1ccc(Br)cc1)N2 (stereo not drawn) | 369 | 3% (inactive) | -50% (inactive) | 71.6 | 0.246 | -0.538 | -1.14 | 3.56% (inactive) | -0.374 (inactive) | -9.5e-05 (inactive) | 0.0047 (inactive) | inactive | 17.5% (inactive)
17 | CCCCOc1ccccc1C(=O)NCCCCCC(=O)O | 375 | -2.6% (inactive) | -80.5% (inactive) | 150 | 1.24 | -0.608 | 1.41 | -0.584% (inactive) | -0.462 (inactive) | -0.000119 (inactive) | 0.00571 (inactive) | inactive | 19.6% (inactive)
18 | O=C1c2ccccc2C(=O)N1CC1c2ccccc2CCN1C(=O)N1CCOCC1 (stereo not drawn) | 775 | -4.1% (inactive) | -16.4% (inactive) | 202 | 0.51 | 1.63 | 0.969 | 1.98% (inactive) | -0.485 (inactive) | -4.9e-05 (inactive) | 0.0053 (inactive) | inactive | -3.71% (inactive)
19 | CCCn1c(SCC(N)=O)nc2c(c1=O)C1(CCCC1)Cc1ccccc1-2 | 555 | -8% (inactive) | 20.3% (inactive) | 170 | 0.28 | 0.545 | 0.00156 | 1.98% (inactive) | -0.386 (inactive) | -5.2e-05 (inactive) | 0.00485 (inactive) | inactive | -1.68% (inactive)
20 | CCCCC(CCC(=O)Nc1ccc(C(=O)OC)cc1)C(=O)O (stereo not drawn) | 405 | -4.7% (inactive) | -189% (inactive) | 152 | 0.378 | -1.21 | -0.623 | 14% (inactive) | -0.439 (inactive) | -0.000105 (inactive) | 0.00484 (inactive) | inactive | 25.1% (inactive)
21 | Cn1cc(Cl)nc1C(O)c1ccccc1 (stereo not drawn) | 629 | -11% (inactive) | -61.5% (inactive) | 174 | 0.432 | -0.744 | -0.497 | -0.233% (inactive) | -0.481 (inactive) | -2.6e-05 (inactive) | 0.00721 (inactive) | inactive | 20.3% (inactive)
